The values that follow come from ChEMBL document CHEMBL3351772, “Xenortide Biosynthesis by Entomopathogenic Xenorhabdus nematophila” (J Nat Prod, 2014).

Assay [1] relates to Leishmania donovani. Nature of the assay: Antiparasitic activity against Leishmania donovani. Type of assay: functional, organism-based. The method, boiled down:
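Leishmania donovani strain MHOM-ET-67/L82; assay run per an earlier published method.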

Assay [2] concerns Trypanosoma cruzi. Put plainly: Antiparasitic activity against Trypanosoma cruzi Tulahuen C4. Type of assay: functional, organism-based.
Assay [3] concerns Trypanosoma brucei rhodesiense. Put plainly: Antiparasitic activity against Trypanosoma brucei rhodesiense STIB900. Format: functional, organism-based.
The test system of assay [4] is L6. Nature of the assay: Cytotoxicity against rat L6 cells. Format: cell-based. A digest of the protocol:
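Rat L6 skeletal myoblasts; cytotoxicity assay run per an earlier published method.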

Assay [5] concerns Plasmodium falciparum. Nature of the assay: Antiparasitic activity against Plasmodium falciparum NF54. Type of assay: functional, organism-based.

The structures appear in SMILES notation. Square brackets hold non-standard residues; d marks the D form. Peptide text beside a SMILES is read from it. * marks the point of attachment. NMeF = CN[C@@H](Cc1ccccc1)C(=O)O; NMeL = CN[C@@H](CC(C)C)C(=O)O; NHPhenethyl = c1ccc(CCN*)cc1; NMeV = CN[C@H](C(=O)O)C(C)C

The IC50 is the concentration that gives 50% inhibition. Low readings indicate greater potency, high ones weaker potency. For the molecule `CN[C@H](C(=O)N(C)[C@@H](Cc1ccccc1)C(=O)NCCc1c[nH]c2ccccc12)C(C)C`, the IC50 in assay [1] was 17.3 µM; in assay [2], 52.7 µM; in assay [3], 4.92 µM; in assay [4], 85.6 µM; in assay [5], 7.66 µM.
As for `CN[C@H](C(=O)N(C)[C@@H](Cc1ccccc1)C(=O)NCCc1ccccc1)C(C)C` (H-[NMeV]-[NMeF]-NHPhenethyl), the IC50 in assay [1] was 25 µM; in assay [2], 132 µM; in assay [3], 89.2 µM; in assay [4], more than 253 µM; in assay [5] it was more than 126 µM.
On to `CCCCCCCCCCCCCCCCOP(=O)([O-])OCC[N+](C)(C)C` [MILTEFOSINE], for which the half-inhibitory concentration (IC50) in assay [1] was found to be 0.459 µM.
On to `CN[C@@H](CC(C)C)C(=O)N(C)[C@@H](Cc1ccccc1)C(=O)NCCc1ccccc1` [XENORTIDE A] (H-[NMeL]-[NMeF]-NHPhenethyl), for which the IC50 came to 124 µM in assay [1]; 46.4 µM in assay [2]; 22.5 µM in assay [3]; 116 µM in assay [4]; 19.2 µM in assay [5].
As for `CN[C@@H](CC(C)C)C(=O)N(C)[C@@H](Cc1ccccc1)C(=O)NCCc1c[nH]c2ccccc12` [XENORTIDE B], the IC50 in assay [1] came out at 111 µM; in assay [2], 11.7 µM; in assay [3] it was 1.57 µM; in assay [4] it was 13.7 µM; in assay [5], 0.76 µM.
